Columns and labels:
[1] = (§1) Light dose to inactivate 90% of mouse mammary tumor cells (EMT-6) incubated with 1 uM dye for a period of 1 hour.; type: functional
How it was run: (§2)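 EMT-6 mouse mammary tumor cells, 15 × 10^3 per well, were grown overnight in Waymouth's with 15% FBS and incubated at 37 °C with dye at 1 µM in Waymouth's 1% FBS (1 h for line 1, 24 h for line 2). Cells were rinsed and exposed to 660-700 nm red light at 10 mW cm-2 (1.5-30 J cm-2). MTT read at 595 nm next day; LD90 extrapolated from survival curves; 8 replicates per light dose, ≥3 experiments.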

Mus musculus [2] = test: Medium edema caused with EMT-6 tumor at drug dose 2 umol kg e-1, at light dose 400 J cme-2, and at time period of 24 hr.; ++ = Medium edema; type: functional, organism-based; settings: tested as the Zn salt or complex
How it was run: (§3)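 Male BALB/c mice (18-22 g), depilated; 2 × 10^5 EMT-6 cells implanted intradermally on each hind thigh; used 6-8 days later (tumors 3-5 mm diameter, 2-3 mm thick). Dye in PBS given iv (2-20 µmol kg-1); 24 or 48 h later one tumor illuminated with 650-700 nm xenon-lamp light, the other left as control. Edema scored 24 h post-PDT.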

Mus musculus [3] = test: Medium edema caused with EMT-6 tumor at drug dose 5 umol kg e-1, at light dose 400 J cme-2, and at time period of 48 hr.; ++ = Medium edema; type: functional, organism-based; settings: tested as the Zn salt or complex; how it was run: as §3
Mus musculus [4] = species: Mus musculus; test: Percent regression with EMT-6 Tumor in BALB/c mice at drug dose 5 umol kg e-1, at light dose 400 J cme-2, and at time period of 48 hr.; type: functional; how it was run: as §3
Mus musculus [5] = species: Mus musculus; test: Percent necrosis with EMT-6 Tumor in BALB/c mice at drug dose 2 umol kg e-1, at light dose 400 J cme-2, and at time period of 24 hr.; type: functional; how it was run: as §3
Mus musculus [6] = species: Mus musculus; test: Percent necrosis with EMT-6 Tumor in BALB/c mice at drug dose 5 umol kg e-1, at light dose 400 J cme-2, and at time period of 24 hr.; type: functional; how it was run: as §3
Mus musculus [7] = species: Mus musculus; test: Percent necrosis with EMT-6 Tumor in BALB/c mice at drug dose 5 umol kg e-1, at light dose 400 J cme-2, and at time period of 48 hr.; type: functional; how it was run: as §3
Mus musculus [8] = species: Mus musculus; test: Percent necrosis with EMT-6 Tumor in BALB/c mice at drug dose 5 uMol kg e-1, at light dose 400 J cme-2, and at time period of 24 hr.; type: functional; how it was run: as §3
Mus musculus [9] = species: Mus musculus; test: Percent regression with EMT-6 Tumor in BALB/c mice at drug dose 2 umol kg e-1, at light dose 400 J cme-2, and at time period of 24 hr.; type: functional; how it was run: as §3
[10] = (§4) Light dose to inactivate 90% of mouse mammary tumor cells (EMT-6) incubated with 1 uM dye for a period of 24 hour.; type: functional; how it was run: as §2
Mus musculus [11] = test: Medium edema caused with EMT-6 tumor at drug dose 2 umol kg e-1, at light dose 400 J cme-2, and at time period of 24 hr.; type: functional, organism-based; settings: tested as the Zn salt or complex; how it was run: as §3
Mus musculus [12] = test: Medium edema caused with EMT-6 tumor at drug dose 5 umol kg e-1, at light dose 300 J cme-2, and at time period of 24 hr.; ++ = Medium edema; type: functional, organism-based; settings: tested as the Zn salt or complex; how it was run: as §3
Mus musculus [13] = species: Mus musculus; test: Percent necrosis with EMT-6 Tumor in BALB/c mice at drug dose 5 umol kg e-1, at light dose 300 J cme-2, and at time period of 24 hr.; type: functional; how it was run: as §3
Mus musculus [14] = species: Mus musculus; test: Percent regression with EMT-6 Tumor in BALB/c mice at drug dose 5 umol kg e-1, at light dose 300 J cme-2, and at time period of 24 hr.; type: functional; how it was run: as §3
Mus musculus [15] = species: Mus musculus; test: Percent regression with EMT-6 Tumor in BALB/c mice at drug dose 5 umol kg e-1, at light dose 400 J cme-2, and at time period of 24 hr.; type: functional; how it was run: as §3
Mus musculus [16] = test: Medium edema caused with EMT-6 tumor at drug dose 5 umol kg e-1, at light dose 400 J cme-2, and at time period of 24 hr; ++ = Medium edema; type: functional, organism-based; settings: tested as the Zn salt or complex; how it was run: as §3
Mus musculus [17] = species: Mus musculus; test: Percent regression with EMT-6 Tumor in BALB/c mice at drug dose 5 umol kg e-1, at light dose 400 J cme-2, and at time period of 24 hr.
Mus musculus [18] = species: Mus musculus; test: as §1; type: functional; settings: tested as the Zn salt or complex; how it was run: as §2
Mus musculus [19] = test: Light […] edema caused with EMT-6 tumor at drug dose 5 umol kg e-1, at light dose 400 J cme-2, and at time period of 24 hr; + = Light edema; type: functional, organism-based; settings: tested as the Zn salt or complex; how it was run: as §3
Mus musculus [20] = species: Mus musculus; test: as §4; type: functional; settings: tested as the Zn salt or complex; how it was run: as §2
Mus musculus [21] = test: Medium edema caused with EMT-6 tumor at drug dose 2 umol kg e-1, at light dose 400 J cme-2, and at time period of 24 hr; ++ = Medium edema; type: functional, organism-based; settings: tested as the Zn salt or complex; how it was run: as §3
Mus musculus [22] = test: Medium edema caused with EMT-6 tumor at drug dose 5 umol kg e-1, at light dose 400 J cme-2, and at time period of 48 hr; ++ = Medium edema; type: functional, organism-based; settings: tested as the Zn salt or complex; how it was run: as §3
[23] = tested as the Zn salt or complex

O=S(=O)(O)c1ccc2c(c1)-c1nc-2nc2[n-]c(nc3nc(nc4[n-]c(n1)c1ccc(S(=O)(=O)O)cc41)-c1ccc(S(=O)(=O)O)cc1-3)c1ccc(S(=O)(=O)O)cc21.[Zn+2]
LD90 [1]: >30 J cm**-2
Edema (Mus musculus [2]): Medium edema
Edema (Mus musculus [3]): Medium edema
Regression response (Mus musculus [4]): 38%
Necrosis response (Mus musculus [5]): 12%
Necrosis response (Mus musculus [6]): 91%
Necrosis response (Mus musculus [7]): 50%
Regression response (Mus musculus [8]): 91%
Regression response (Mus musculus [9]): 12%
LD90 [10]: 14 J cm**-2

CC(C)(C)c1ccc2c(c1)-c1nc-2nc2[n-]c(nc3nc(nc4[n-]c(n1)c1cc(S(=O)(=O)O)ccc41)-c1cc(S(=O)(=O)O)ccc1-3)c1cc(S(=O)(=O)O)ccc21.[Zn+2]
LD90 [1]: >30 J cm**-2
Edema (Mus musculus [11]): Medium edema
Edema (Mus musculus [12]): Medium edema
Regression response (Mus musculus [4]): 37%
Necrosis response (Mus musculus [5]): 50%
Necrosis response (Mus musculus [13]): 12%
Necrosis response (Mus musculus [6]): 100%
Necrosis response (Mus musculus [7]): 37%
Regression response (Mus musculus [9]): 33%
Regression response (Mus musculus [14]): 0%
Regression response (Mus musculus [15]): 90%
LD90 [10]: 2.5 J cm**-2

O=S(=O)(O)c1ccc2c(c1)-c1nc-2nc2[n-]c(nc3nc(nc4[n-]c(n1)c1ccc(S(=O)(=O)O)cc41)-c1ccccc1-3)c1ccc(S(=O)(=O)O)cc21.[Zn+2]
LD90 [1]: 29 J cm**-2
Edema (Mus musculus [16]): Medium edema
Necrosis response (Mus musculus [6]): 12%
LD90 [10]: 5 J cm**-2
Regression response (Mus musculus [17]): 0%

O=S(=O)(O)c1ccc2c(c1)-c1nc-2nc2[nH]c(nc3nc(nc4[nH]c(n1)c1ccc(S(=O)(=O)O)cc41)-c1nc(-c4ccccc4)c(-c4ccccc4)nc1-3)c1ccc(S(=O)(=O)O)cc21
LD90 (Mus musculus [18]): > 30 J cm··-2
Edema (Mus musculus [19]): Light edema
Necrosis response (Mus musculus [6]; [23]): 25%
LD90 (Mus musculus [20]): 19.5 J cm··-2
Regression response (Mus musculus [17]; [23]): 0%

CC(C)(C)c1ccc2cc3c(cc2c1)-c1nc-3nc2[n-]c(nc3nc(nc4[n-]c(n1)c1cc(S(=O)(=O)O)ccc41)-c1cc(S(=O)(=O)O)ccc1-3)c1cc(S(=O)(=O)O)ccc21.[Zn+2]
LD90 [1]: 21 J cm**-2
Edema (Mus musculus [21]): Medium edema
Edema (Mus musculus [22]): Medium edema
Regression response (Mus musculus [4]): 87%
Necrosis response (Mus musculus [5]): 60%
Necrosis response (Mus musculus [13]): 71%
Necrosis response (Mus musculus [6]): 100%
Necrosis response (Mus musculus [7]): 87%
Regression response (Mus musculus [9]): 60%
Regression response (Mus musculus [14]): 43%
Regression response (Mus musculus [15]): 86%
LD90 [10]: 2.5 J cm**-2

Source: ChEMBL document CHEMBL1130245, “Syntheses and photodynamic activities of novel trisulfonated zinc phthalocyanine derivatives” (1997)
